In PubChem BioAssay:
Calls of active or inactive are those of the source.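 The calls were made as follows, unless noted: active = inhibition at or above 50% at 10 µM; inactive = inhibition below 50%.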

Key:
[1] = inhibitors of TNFa-induced NFkB p65 translocation, primary screen, imaging, HUVEC, MLSMR starter and 10KST1 sets (AID 438;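 active = inhibition above 20% together with a positive visual image hit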;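 also: compound added about 3h40 before a 20 min TNFalpha stimulation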;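 as to inhibition: signal is the nuclear over cytoplasmic p65 intensity ratio per well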); conditions: HUVEC TNFa-induced p65 nuclear translocation; cell count: measured here: nuclei count (cytotoxicity indicator), at 2.08 µM; inhibition: at 2 µM, stronger effect = higher value, 0% TNFa-plus-vehicle, 100% no-TNFa wells
[2] = inhibitors of mutant huntingtin aggregation, primary screen, imaging, exon1htt(103Q)mCFP cells, high-content imaging (AID 483;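 active = visual image review flags a hit and inhibition of aggregation exceeds 20%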;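 also: compound exposure lasted 3 days before fixation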;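 as to nuclei count: percent of the per-plate median nuclei count of sample wells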); conditions: exon1htt(103Q)mCFP cell line, aggregate imaging, at 2 µM; inhibition of aggregation: stronger effect = higher value; nuclei count: measured here: cell count, toxicity
[3] = inhibitors of E-selectin induction by TNFa, primary screen, imaging, HUVEC, immunofluorescence, MLSMR starter and 10KST1 sets (AID 487;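 active = visually confirmed hit in the image check and inhibition above 20%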;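 as to inhibition: signal is fraction of cell area covered by stained E-selectin grains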;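 as to nuclei count: 100% = median nuclei count of all wells on the same plate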); conditions: HUVEC TNFalpha-induced E-selectin immunofluorescence imaging, at 2 µM; inhibition: stronger effect = higher value; nuclei count: measured here: cell number, toxicity
[4] = target: Voltage-gated potassium channel subunit beta-2 (Rattus norvegicus) (UniProt P62483); experiment: KvBeta enzyme negative modulators, primary screen, biochemical, NADPH fluorescence (AID 622;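 active = fluorescence slope higher than the sample average by over 3 SD, cut at about -0.22 in these data, passing the limit was not always enough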;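 also: slope of raw intensity against log time taken from 70 to 1610 s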); conditions: recombinant KvBeta, 4-cyanobenzaldehyde reduction, at 10 µM, stronger effect = higher value
[5] = target: Voltage-gated potassium channel subunit beta-2 (Rattus norvegicus) (UniProt P62483); experiment: KvBeta positive modulators, primary screen, biochemical, NADPH fluorescence (AID 623;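 active = NADPH fluorescence slope more negative than the mean of all samples by about 3 SD, 99.7% confidence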;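 also: fluorescence intensity change per second fitted from 20 to 320 s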); conditions: Recombinant KvBeta, NADPH fluorescence decrease slope, 10 min; at 10 µM; stronger effect = lower value
[6] = target: Alpha-2C adrenergic receptor (Homo sapiens) (UniProt P18825); experiment: modulators of alpha2C/GIRK thallium flux, primary screen, cell-based, HEK293 alpha2C/GIRK1/2 (AID 624;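 active = fluorescence slope after compound addition differing from the mean of all screened samples at 99.7% confidence, in either direction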;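 also: slope of fluorescence ratio to pre-addition baseline per second over 15 to 24 s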); conditions: thallium flux BTC fluorescence, at 10 µM, actives lie on both sides
[7] = inhibitors of larval lipid processing in zebrafish, primary screen, whole organism, PED6 fluorescence, gall bladder and intestine (AID 686;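 active = a full or partial loss of lipid-probe fluorescence in the fish gall bladder, intestine or both, judged by eye; inactive = no fluorescence loss, or compound toxic to the fish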;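 also: larvae 5 to 7 days old with five fish per well; signal comes from phospholipase A2 cleavage of quenched PED6 carried via bile; overnight exposure to compound and PED6 before scoring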); conditions: Zebrafish larvae PED6 lipid processing, fluorescence scoring; screened at 20 µM (by protocol)
How it was run: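 system = live zebrafish larvae aged 5-7 days, whole organism | probe or stimulus = ingested quenched lipid PED6 at 100 nM | doses = 20 µM single dose | timing = overnight exposure | detection = fluorescence microscopy with visual scoring of gall bladder and intestine | read-out = visual per-well fluorescence inhibition score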

[8] = inhibitors of Sendai virus-induced IRF3 signaling, primary screen, TLR/RLR signaling modifier project, cell-based, Sendai virus stimulus, luciferase, 10K MLSCN set (AID 602276); conditions: HEK293 RL24 IRF3 luciferase reporter, at 10 µM, stronger effect = higher value;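 also: firefly luciferase from ISG56 promoter only with Renilla not read in this screen; 0% = Sendai virus plus DMSO and 100% = medium plus DMSO without virus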
[9] = inhibitors of poly I:C-induced TLR3 signaling, primary screen, cell-based, poly I:C stimulus, luciferase, 10K MLSCN set (AID 602277;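 active = inhibition of the reporter signal at or above 50%; inactive = inhibition below 50%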); conditions: HEK293-TLR3 RL24 IRF3 luciferase reporter, at 10 µM, stronger effect = higher value

Alpha-2C adrenergic receptor (Homo sapiens), sequence (P18825 whole entry, looked up): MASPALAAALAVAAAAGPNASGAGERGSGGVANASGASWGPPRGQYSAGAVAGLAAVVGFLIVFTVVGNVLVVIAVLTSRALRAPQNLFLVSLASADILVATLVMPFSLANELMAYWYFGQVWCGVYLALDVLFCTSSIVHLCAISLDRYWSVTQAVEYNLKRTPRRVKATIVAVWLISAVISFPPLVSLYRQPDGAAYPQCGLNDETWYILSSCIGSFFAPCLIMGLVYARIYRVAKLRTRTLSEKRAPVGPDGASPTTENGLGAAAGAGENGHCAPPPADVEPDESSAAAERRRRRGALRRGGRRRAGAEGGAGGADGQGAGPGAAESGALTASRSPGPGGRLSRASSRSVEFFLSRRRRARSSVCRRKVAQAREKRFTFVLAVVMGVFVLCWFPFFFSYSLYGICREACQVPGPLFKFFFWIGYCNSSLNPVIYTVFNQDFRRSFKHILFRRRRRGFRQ
Voltage-gated potassium channel subunit beta-2 (Rattus norvegicus), sequence (P62483 whole entry, looked up): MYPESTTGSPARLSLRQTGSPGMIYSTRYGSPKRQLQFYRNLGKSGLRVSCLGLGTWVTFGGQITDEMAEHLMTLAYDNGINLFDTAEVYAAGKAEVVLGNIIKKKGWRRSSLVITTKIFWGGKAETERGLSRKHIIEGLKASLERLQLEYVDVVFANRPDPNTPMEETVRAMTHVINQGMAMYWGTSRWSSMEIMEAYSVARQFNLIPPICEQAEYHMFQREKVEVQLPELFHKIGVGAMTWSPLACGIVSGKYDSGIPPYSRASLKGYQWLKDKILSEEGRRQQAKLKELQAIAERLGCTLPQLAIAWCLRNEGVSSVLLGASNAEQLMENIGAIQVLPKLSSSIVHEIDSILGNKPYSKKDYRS

COc1ccc(NC(=O)Nc2ccccc2C)c(OC)c1
107%: nuclei count [2]
116%: nuclei count [3]
371: cell count [1]
inactive: inhibition [1] 1.5% | inhibition of aggregation [2] -3.2% | inhibition [3] -31.1% | fluorescence slope [4] -0.379 | NADPH fluorescence slope [5] -7.9e-05 | slope [6] 0.00603 | outcome [7] | inhibition [8] 6.08% | inhibition [9] 12.1%

COc1cc(-c2nc(-c3ccncc3)no2)cc(OC)c1OC
88.9%: nuclei count [2]
inactive: inhibition [1] -1.1% | inhibition of aggregation [2] -1.8% | inhibition [3] 58.4% | fluorescence slope [4] -0.341 | NADPH fluorescence slope [5] -3.8e-05 | slope [6] 0.00475 | outcome [7] | inhibition [8] 4.77% | inhibition [9] -3.43%
50.2%: nuclei count [3]
491: cell count [1]

Cc1cc(C(=O)COC(=O)c2n[nH]c3ccccc23)c(C)n1C
86.6%: nuclei count [2]
96.7%: nuclei count [3]
inactive: inhibition [1] 2.6% | inhibition of aggregation [2] -0.6% | inhibition [3] 12.4% | fluorescence slope [4] -0.445 | NADPH fluorescence slope [5] -1.8e-05 | slope [6] 0.00398 | outcome [7] | inhibition [8] 5.43% | inhibition [9] -24.2%
377: cell count [1]

COc1ccc(N2CCN(C(=O)CSc3ccccc3)CC2)cc1
108%: nuclei count [3]
393: cell count [1]
inactive: inhibition [1] -11.8% | inhibition of aggregation [2] 1.5% | inhibition [3] -18.6% | fluorescence slope [4] -0.401 | NADPH fluorescence slope [5] -5.3e-05 | slope [6] 0.00515 | outcome [7] | inhibition [8] -14.2% | inhibition [9] -34.1%
105%: nuclei count [2]

O=C(c1ccco1)c1nnn(Cc2ccccc2)c1-c1ccccc1
346: cell count [1]
122%: nuclei count [2]
116%: nuclei count [3]
inactive: inhibition [1] -4.3% | inhibition of aggregation [2] 4% | inhibition [3] -90% | fluorescence slope [4] -0.347 | NADPH fluorescence slope [5] 7.1e-06 | slope [6] 0.00349 | outcome [7] | inhibition [8] -4.9% | inhibition [9] 0.479%

COc1ccc(OC)c(NS(=O)(=O)Cc2ccccc2)c1
110%: nuclei count [2]
356: cell count [1]
120%: nuclei count [3]
inactive: inhibition [1] 6.3% | inhibition of aggregation [2] -14.8% | inhibition [3] -73.7% | fluorescence slope [4] -0.424 | NADPH fluorescence slope [5] -1.8e-05 | slope [6] 0.00242 | outcome [7] | inhibition [8] 13.9% | inhibition [9] 16.5%

COc1cc(SC)ccc1C(=O)Nc1ccccc1C#N
2.1%: nuclei count [2]
inactive: inhibition [1] 3.9% | inhibition of aggregation [2] -95.3% | inhibition [3] -147% | fluorescence slope [4] -0.449 | NADPH fluorescence slope [5] -1.3e-05 | slope [6] 0.00527 | outcome [7] | inhibition [8] -42.4% | inhibition [9] -61.5%
417: cell count [1]
111%: nuclei count [3]

COc1cc(C(=O)NCC(=O)OCC(=O)c2ccc[nH]2)cc(OC)c1OC
inactive: inhibition [1] -23% | inhibition of aggregation [2] 10.7% | inhibition [3] -64.2% | fluorescence slope [4] -0.458 | NADPH fluorescence slope [5] -4.1e-05 | slope [6] 0.00501 | outcome [7] | inhibition [8] 13.9% | inhibition [9] 16.7%
101%: nuclei count [2]
383: cell count [1]
107%: nuclei count [3]

CCOC(=O)c1ccc(NC(=O)N2CCN(Cc3cccc(F)c3)CC2)cc1
inactive: inhibition [1] -1.4% | inhibition of aggregation [2] -19% | inhibition [3] -126% | fluorescence slope [4] -0.424 | NADPH fluorescence slope [5] -5e-05 | slope [6] 0.00506 | outcome [7] | inhibition [8] 5.73% | inhibition [9] 7.2%
97.2%: nuclei count [2]
109%: nuclei count [3]
688: cell count [1]

CCc1nnc(NC(=O)CSc2nnc(-c3ccccc3OC)n2-c2ccccc2)s1
128%: nuclei count [3]
276: cell count [1]
inactive: inhibition [1] -6.9% | inhibition of aggregation [2] 14.1% | inhibition [3] -163% | fluorescence slope [4] -0.396 | NADPH fluorescence slope [5] -7.8e-05 | slope [6] 0.00574 | outcome [7] | inhibition [8] 11.4% | inhibition [9] 8.06%
146%: nuclei count [2]

O=C(NCCCN1CCN(Cc2ccccc2)CC1)C1CCN(c2nnc(-n3cccc3)s2)CC1
126%: nuclei count [3]
inactive: inhibition [1] -11.8% | inhibition of aggregation [2] -22.5% | inhibition [3] -119% | fluorescence slope [4] -0.393 | NADPH fluorescence slope [5] -5e-05 | slope [6] 0.00457 | outcome [7] | inhibition [8] -19.7% | inhibition [9] -72%
336: cell count [1]
103%: nuclei count [2]
